From ChEMBL document CHEMBL4190193, “Stachybotrysins A-G, Phenylspirodrimane Derivatives from the Fungus Stachybotrys chartarum” (J Nat Prod, 2017)
pIC50: −log10 of the molar value.

Legend:
[1] = test system: Human immunodeficiency virus 1; assay: Antiviral activity against VSV-G pseudotyped HIV1 infected in human SupT1 cells after 48 hrs by firefly luciferase reporter gene assay; format: functional, organism-based; conditions: Human immunodeficiency virus 1, SUP-T1, 48 h
Outline: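 293T cells (2 × 105) cotransfected with 0.6 μg pNL-Luc-E−-Vpu− and 0.4 μg pHIT/G. Supernatant harvested at 48 h, 0.45 μm filtered, capsid p24 quantified by antigen-capture ELISA. SupT1 cells infected at MOI 1, 37 °C, 48 h, with compound at several concentrations, each in triplicate. Efavirenz as control. Inhibition measured by firefly luciferase; IC50 calculated from it.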

[2] = test system: HepG2; assay: Cytotoxicity against human HepG2 cells assessed as reduction in cell viability after 96 hrs by MTT assay; format: cell-based; conditions: HepG2, 96 h
Outline: (§1)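 MTT assay. Cells were grown in RPMI 1640 with 10% FBS, penicillin and streptomycin at 37 °C under 5% CO2, then seeded at 1200 cells/well. Compounds were added after 24 h at 10−4 to 10−8 M (five concentrations, final DMSO 0.1% v/v) and incubated 96 h. Absorbance was read at 570 nm. Paclitaxel was the positive control, with triplicates per concentration; IC50 was calculated from these.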

[3] = test system: NCI-H460; assay: Cytotoxicity against human NCI-H460 cells assessed as reduction in cell viability after 96 hrs by MTT assay; format: cell-based; conditions: NCI-H460, 96 h; outline: as §1
[4] = test system: BGC-823; assay: Cytotoxicity against human BGC823 cells assessed as reduction in cell viability after 96 hrs by MTT assay; format: cell-based; conditions: BGC-823, 96 h; outline: as §1
[5] = test system: Influenza A virus; assay: Antiviral activity against VSV-G pseudotyped Influenza A virus infected in human SupT1 cells after 48 hrs by firefly luciferase reporter gene assay; format: functional, organism-based; conditions: SUP-T1, 48 h

Row | SMILES | pIC50 [1] | pIC50 [2] | pIC50 [3] | pIC50 [4] | pIC50 [5]
1 | Cc1cc(O)c2c(c1C=O)O[C@]1(C2)[C@H](C)CC[C@H]2C(C)(C)[C@H](O)CC[C@@]21C | 4.69 to 4.81 | 4.74 | 4.80 | 4.66 | –
2 | CC(=O)/C=C/c1c(CO)cc(O)c2c1O[C@]1(C2)[C@H](C)CC[C@H]2C(C)(C)[C@H](O)CC[C@@]21C | – | – | – | – | 4.63 to 4.91
3 | C=C1CC[C@H]2C(C)(C)[C@H](O)CC[C@]2(C)[C@@]12Cc1c(O)cc(COC(C)=O)c(C=O)c1O2 | 4.69 to 4.81 | – | – | – | –
4 | CC(=O)C[C@@H]1OCc2cc(O)c3c(c21)O[C@]1(C3)[C@H](C)CC[C@H]2C(C)(C)[C@H](O)CC[C@@]21C | 4.69 to 4.81 | 4.61 | – | – | 4.63 to 4.91
5 | CC(=O)O[C@@H]1CC[C@@]2(C)[C@@H](CC[C@@H](C)[C@]23Cc2c(O)cc(CO)c(C=O)c2O3)C1(C)C | 4.69 to 4.81 | – | – | – | –
6 | CC(=O)O[C@@H]1CC[C@@]2(C)[C@@H](CC[C@@H](C)[C@]23Cc2c(O)cc4c(c2O3)COC4=O)C1(C)C | – | – | – | – | 4.63 to 4.91
7 | CC(=O)C[C@H]1OCc2cc(O)c3c(c21)O[C@]1(C3)[C@H](C)CC[C@H]2C(C)(C)[C@H](O)CC[C@@]21C | – | – | – | – | 4.63 to 4.91
8 | CC(=O)O[C@@H]1CC[C@@]2(C)[C@@H](CC[C@@H](C)[C@]23Cc2c(O)cc(C)c(C=O)c2O3)C1(C)C | 4.69 to 4.81 | 4.61 | – | – | 4.63 to 4.91
9 | CC(=O)O[C@H]1C(=O)[C@@]2(C)[C@H]([C@H](OC(=O)c3ccccc3)[C@]3(O)C[C@H](OC(=O)[C@H](O)[C@@H](NC(=O)c4ccccc4)c4ccccc4)C(C)=C1C3(C)C)[C@]1(OC(C)=O)CO[C@@H]1C[C@@H]2O [PACLITAXEL] | – | 8.20 | 9.00 | 9.10 | –
10 | NC(=O)c1ncn([C@@H]2O[C@H](CO)[C@@H](O)[C@H]2O)n1 [RIBAVIRIN] | – | – | – | – | 8.70
